For data set [1], the system named is Human immunodeficiency virus 1. Kind of data set: Antiviral activity against HIV1 3B Y181C resistant mutant in human MT4 cells assessed as protection against viral induced cytopathogenicity by MTT assay. Format: functional, organism-based. The note with it: Human immunodeficiency virus 1, 3B. The essentials:
(§1)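 MT-4 cells infected with HIV-1 carrying the NNRTI-resistance mutation were assayed for protection from virus-induced cytopathogenicity, read out as cell viability by MTT. EC50 is the compound concentration giving 50% protection. Values are means of three separate experiments, with variation among triplicate samples under 10%. Efavirenz served as the reference.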
In general terms: Cytopathic effects are the visible damage that an infection or toxin causes in cultured cells.

Data set [2] can be described thus: Cytotoxicity against mock-infected human MT4 cells by MTT assay. Format: cell-based. An outline of the steps:
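Mock-infected MT-4 cells, tested in parallel with the antiviral assay; viability read by MTT method; CC50 is the concentration lowering viability by 50%; mean of three separate experiments, triplicate variation under 10%.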

Data set [3] concerns Human immunodeficiency virus 1. Kind of data set: Antiviral activity against HIV1 3B Y181C/K103N double mutant in human MT4 cells assessed as protection against viral induced cytopathogenicity by MTT assay. In kind it is functional, organism-based. The essentials:
as §1

The subject of data set [4] is Human immunodeficiency virus 1. Kind of data set: Antiviral activity against wild type HIV1 3B in human MT4 cells assessed as protection against viral induced cytopathogenicity by MTT assay. The note with it: Human immunodeficiency virus 1, 3B. Format: functional, organism-based. An outline of the steps: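 MT-4 cells infected with HIV-1; 50% protection from virus-induced cytopathogenicity read by MTT method; EC50 in micromolar; mean of three separate experiments, triplicate samples varying under 10%.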

Data set [5] in a line: Selectivity index, ratio of CC50 for human MT4 cells to EC50 for HIV1 3B. Format: toxicity, cell-based. The note with it: read-out: Ratio CC50/EC50. An outline of the steps:
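Ratio of CC50 in mock-infected MT-4 cells to EC50 for protection from HIV-1 cytopathogenicity, both read by MTT method.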

In data set [6] the test system is Human immunodeficiency virus 1. The experiment in a line: Antiviral activity against HIV1 3B K103R resistant mutant in human MT4 cells assessed as protection against viral induced cytopathogenicity by MTT assay. The note with it: Human immunodeficiency virus 1, 3B.

Activity calls are given as the source filed them. How the calls were made is not given here.

From ChEMBL document CHEMBL1137716, “Novel modifications in the series of O-(2-phthalimidoethyl)-N-substituted thiocarbamates and their ring-opened congeners as non-nucleoside HIV-1 reverse transcriptase inhibitors” (Eur J Med Chem, 2009) come the findings set out here.

A word on the EC50: it is the midpoint of the concentration-response curve. The CC50 is the concentration at which the toxic effect on the cells reaches its halfway point. Low values mean greater toxicity to the cells, high ones lower toxicity to the cells. As for `Cc1ccc(NC(=S)OCC(C)N2C(=O)c3ccc(C)cc3C2=O)cc1` (racemic), the EC50 in data set [1] came to 12 µM; in data set [4], 0.1 µM. For the same compound, in data set [2], the CC50 amounted to 41 µM. Moreover, the outcome in data set [3] was inactive. Besides, the selectivity ratio in data set [5] stood at 410.
Take `O=C1c2ccccc2C(=O)N1CCOC(=S)Nc1ccc(Cl)c([N+](=O)[O-])c1`: the EC50 in data set [1] was 2.8 µM; in data set [4], 0.05 µM. The compound further registered a CC50 in data set [2] of over 100 µM. For the same compound, in data set [3], the outcome was inactive. The selectivity ratio in data set [5] is over 2000.
The matching figures for `Cc1ccc(NC(=S)OC[C@@H](C)N2C(=O)c3ccccc3C2=O)cc1`: 9 µM, 0.07 µM, 76 µM, “inactive” and 1090.
The matching figures for `Cc1ccc2c(c1)C(=O)N(C(C)COC(=S)Nc1ccc(Cl)cc1)C2=O` (racemic): 4 µM, 0.06 µM, 34 µM, “inactive” and 567.
For `S=C(NCCc1ccccn1)Nc1ccc(Br)cn1` [TROVIRDINE], the EC50 came to 15 µM in data set [1] and 0.02 µM in data set [4]. Moreover, the selectivity ratio in data set [5] worked out at 3000.
For the compound `Cc1ccc2c(c1)C(=O)N(CCOC(=S)Nc1ccc(C#N)cc1)C2=O`, the EC50 was 4.5 µM in data set [1] and 0.01 µM in data set [4]. Further, the CC50 in data set [2] is 57 µM. Besides, the outcome in data set [3] was inactive. For the same compound, in data set [5], the selectivity ratio was found to be 5700.
In the case of `C[C@H](COC(=S)Nc1ccc(Cl)cc1)N1C(=O)c2ccccc2C1=O`, the EC50 was determined as 1.3 µM in data set [1], 4.8 µM in data set [6] and 0.01 µM in data set [4]. In addition, the CC50 in data set [2] turned out to be 48 µM. Also, the outcome in data set [3] was inactive. Moreover, the selectivity ratio in data set [5] amounted to 4800.
For the compound `O=C(O)c1ccccc1C(=O)NCCOC(=S)Nc1ccc(Cl)c(Cl)c1Cl`, the CC50 in data set [2] is over 100 µM. Moreover, in data set [3], the result was inactive. Moreover, the EC50 in data set [4] stood at 44 µM. Moreover, the selectivity ratio in data set [5] is over 2.3.
`O=C1c2ccccc2C(=O)N1CCOC(=S)Nc1c(Cl)cc(Cl)cc1Cl` gave a CC50 in data set [2] of over 100 µM. For the same compound, the outcome in data set [3] was inactive. In addition, the half-maximal effective concentration (EC50) in data set [4] was 10 µM. Moreover, the selectivity ratio in data set [5] is over 10.
Compound `O=C(O)c1ccccc1C(=O)NCCOC(=S)Nc1c(F)c(F)cc(F)c1F` registered a CC50 in data set [2] of over 100 µM. In addition, in data set [3], the outcome was inactive. Also, the concentration giving a half-maximal response (EC50) in data set [4] was found to be 71 µM. In data set [5], the selectivity ratio was over 1.4.
As for `O=C(O)c1ccccc1C(=O)NCCOC(=S)Nc1ccc(F)cc1F`, the CC50 in data set [2] is over 100 µM. Also, the outcome in data set [3] was inactive. In data set [4], the EC50 came to 3.8 µM. The selectivity ratio in data set [5] is over 26.3.
The compound `O=C1c2ccccc2C(=O)N1CCOC(=S)Nc1ccc(Cl)c(Cl)c1` yielded a CC50 in data set [2] of over 100 µM. Also, in data set [3], the result was inactive. Also, the EC50 in data set [4] was found to be 0.2 µM. Moreover, the selectivity ratio in data set [5] is over 500.
Regarding `Cc1ccc2c(c1)C(=O)N(CCOC(=S)Nc1ccc(F)cc1)C2=O`, the figures for the EC50 in data set [1] and in data set [4] were 68 µM and 0.03 µM, respectively. In data set [2], this compound registered a CC50 of 100 µM. Moreover, in data set [3], the result was inactive. The selectivity ratio in data set [5] was 3330.
As to `O=C(O)c1ccccc1C(=O)NCCOC(=S)Nc1cc(F)ccc1F`, the CC50 in data set [2] is over 100 µM. The outcome in data set [3] was inactive. Moreover, the EC50 in data set [4] was determined as 51 µM. Further, the selectivity ratio in data set [5] was over 2.
Consider `C[C@H](COC(=S)Nc1ccc(Cl)cc1)NC(=O)c1ccccc1C(=O)O`, for which the EC50 in data set [1] worked out at 18 µM; in data set [4] it was 0.3 µM. Besides, the CC50 in data set [2] is over 100 µM. In addition, the outcome in data set [3] was inactive. Besides, the selectivity ratio in data set [5] is over 333.
Compound `O=C1c2ccccc2C(=O)N1CCOC(=S)Nc1cc(F)cc(F)c1` showed a CC50 in data set [2] of over 100 µM. The outcome in data set [3] was inactive. In data set [4], the EC50 worked out at 9 µM. In addition, the selectivity ratio in data set [5] is over 11.1.
Regarding `Cc1ccc2c(c1)C(=O)N(CCOC(=S)Nc1ccc(Br)cc1)C2=O`, the midpoint of cytotoxicity in data set [2], the CC50, lay at 59 µM. Further, the outcome in data set [3] was inactive. For the same compound, the half-maximal effective concentration (EC50) in data set [4] was found to be 0.008 µM. The selectivity ratio in data set [5] is 7380.
The matching figures for `CC(=O)c1ccc(NC(=S)OCCN2C(=O)c3ccc(C)cc3C2=O)cc1`: over 100 µM, “inactive”, 0.07 µM and over 1430.
On to `COc1ccc(CCNC(=S)OCCNC(=O)c2ccccc2C(=O)O)cc1OC`, for which half-maximal cytotoxicity in data set [2] (CC50) was put at 100 µM. For the same compound, in data set [3], the outcome was inactive. The half-maximal effective concentration (EC50) in data set [4] is 63 µM. The selectivity ratio in data set [5] was 1.6.
With `Cc1ccc2c(c1)C(=O)N(CCOC(=S)Nc1ccc(Cl)c([N+](=O)[O-])c1)C2=O`, the figures for the EC50 in data set [1] and in data set [4] were 30 µM and 0.05 µM, respectively. For the same compound, in data set [2], the CC50 is over 100 µM. Further, in data set [3], the outcome was inactive. Further, in data set [5], the selectivity ratio was over 2000.
Consider `C[C@@H](COC(=S)Nc1ccc(Cl)cc1)N1C(=O)c2ccccc2C1=O`, for which the CC50 in data set [2] was 84 µM. The outcome in data set [3] was inactive. Also, the EC50 in data set [4] came out at 0.2 µM. Besides, the selectivity ratio in data set [5] is 420.
The matching figures for `CCCCNC(=S)OCCN1C(=O)c2ccccc2C1=O`: over 100 µM, “inactive”, 7.2 µM and over 13.9.
For `CCc1ccc(NC(=S)OCCN2C(=O)c3ccc(C)cc3C2=O)cc1`, the EC50 stood at 16 µM in data set [1] and 0.02 µM in data set [4]. In data set [2], this compound displayed a CC50 of 43 µM. In addition, the result in data set [3] was inactive. Further, the selectivity ratio in data set [5] turned out to be 2150.
The compound `O=C1c2ccccc2C(=O)N1CCOC(=S)Nc1ccc(Cl)c(Cl)c1Cl` came in with a CC50 in data set [2] of over 100 µM. For the same compound, in data set [3], the outcome was inactive. The half-maximal effective concentration (EC50) in data set [4] was 11 µM. In addition, in data set [5], the selectivity ratio was over 9.1.
For `CC(C)(C)c1ccc2c(c1)C(=O)N(CCOC(=S)Nc1ccc(Cl)cc1)C2=O`, in data set [2], half-maximal cytotoxicity (CC50) was put at 55 µM. For the same compound, the outcome in data set [3] was inactive. Moreover, the EC50 in data set [4] is 1.2 µM. For the same compound, the selectivity ratio in data set [5] amounted to 45.8.
In the case of `COc1ccc(NC(=S)OCCN2C(=O)c3ccc(C)cc3C2=O)cc1`, the EC50 was 44 µM in data set [1] and 0.03 µM in data set [4]. The compound further registered a 50% cytotoxic concentration (CC50) in data set [2] of over 100 µM. The result in data set [3] was inactive. The selectivity ratio in data set [5] was over 3330.
On to `Cc1ccc2c(c1)C(=O)N(CCOC(=S)NC1CCCCC1)C2=O`, for which the CC50 in data set [2] is over 100 µM. Besides, the result in data set [3] was inactive. Further, the concentration for a half-maximal effect (EC50) in data set [4] was 0.3 µM. The selectivity ratio in data set [5] was over 333.
In turn, `O=C1c2ccccc2C(=O)N1CCOC(=S)NCC1CCCCC1` came in with a CC50 in data set [2] of over 100 µM. The outcome in data set [3] was inactive. The concentration for a half-maximal effect (EC50) in data set [4] stood at 1.1 µM. Moreover, the selectivity ratio in data set [5] was over 91.
The matching figures for `O=C(O)c1ccccc1C(=O)NCCOC(=S)Nc1cc(F)cc(F)c1`: over 100 µM, “inactive”, 62 µM and over 1.6.
The matching figures for `Cc1ccc2c(c1)C(=O)N(CCOC(=S)Nc1ccc(Cl)c(Cl)c1)C2=O`: 50 µM, “inactive”, 0.2 µM and 250.
The matching figures for `COc1ccc(NC(=S)OCCN2C(=O)c3ccccc3C2=O)cc1OC`: over 100 µM, “inactive”, 3.5 µM and over 28.6.
Take `Cc1ccc2c(c1)C(=O)N(CCOC(=S)Nc1ccc(I)cc1)C2=O`: the EC50 in data set [1] was 9 µM; in data set [4] it was 0.01 µM. For the same compound, in data set [2], half-maximal cytotoxicity (CC50) was put at 89 µM. Besides, the result in data set [3] was inactive. The selectivity ratio in data set [5] is 8900.
In data set [2], `Cc1ccc2c(c1)C(=O)N(CCOC(=S)Nc1ccc(Cl)c(C(F)(F)F)c1)C2=O` yielded a CC50 of 43 µM. In addition, the outcome in data set [3] was inactive. Also, the EC50 in data set [4] worked out at 2.4 µM. Also, the selectivity ratio in data set [5] is 17.9.
For `O=C1Nc2ccc(Cl)cc2[C@@](C#CC2CC2)(C(F)(F)F)O1` [EFAVIRENZ], in data set [1], the EC50 was 0.02 µM.
`Cc1cc(Br)cc(C)c1NC(=S)OCCN1C(=O)c2ccccc2C1=O` had a CC50 in data set [2] of over 100 µM. For the same compound, the result in data set [3] was inactive. In addition, the EC50 in data set [4] was 9 µM. The selectivity ratio in data set [5] was over 11.1.
The matching figures for `Cc1ccc(NC(=S)OCCN2C(=O)c3ccc(C)cc3C2=O)cc1`: 69 µM, “inactive”, 0.02 µM and 3450.
